Data published in ChEMBL document CHEMBL1123985, “Oral absorption of cephalosporin antibiotics. 1. Synthesis, biological properties, and oral bioavailability of 7-(arylacetamido)-3-chloro cephalosporins in animals” (J Med Chem, 1988).
≈ marks a conversion by molar mass, not a printed value. One block for each compound: values may come before it.

Key:
Staphylococcus aureus [1] = test: Minimum inhibitory concentration against 3055 strain of Staphylococcus aureus
[2] = Minimum inhibitory concentration against sens CL strain of Haemophilus influenzae; type: functional
Streptococcus pyogenes [3] = test: Minimum inhibitory concentration against Streptococcus pyogenes C203; type: functional
Staphylococcus aureus [4] = test: Minimum inhibitory concentration against V41 strain of Staphylococcus aureus; type: functional
Escherichia coli = test: Minimum inhibitory concentration against EC14 strain Escherichia coli; type: functional
Streptococcus pneumoniae [5] = test: Minimum inhibitory concentration against park strain of Streptococcus pneumoniae
Streptococcus pneumoniae [6] = test: Minimum inhibitory concentration against Park strain of Streptococcus pneumoniae
Staphylococcus aureus [7] = test: Minimum inhibitory concentration against X1.1 strain of Staphylococcus aureus; type: functional
[8] = test system: Staphylococcus epidermidis; test: Minimum inhibitory concentration against Epil strain of Staphylococcus epidermidis; type: functional
Staphylococcus aureus [9] = test: Minimum inhibitory concentration against S13E strain of Staphylococcus aureus; type: functional
Salmonella = test: Minimum inhibitory concentration against X514 strain of Salmonella; type: functional
[10] = Minimum inhibitory concentration against res 76 strain of Haemophilus influenzae; type: functional
[11] = Minimum inhibitory concentration against N9 strain of Shigella sonnei; type: functional
Streptococcus pyogenes [12] = test: Minimum inhibitory concentration against C203 strain of Streptococcus pyogenes
[13] = Oral bioavailability in mouse; type: ADME, organism-based; details: in vivo
In short: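 Male Cox mice given water and liquid diet overnight; 20 mg/kg in saline (2 mg/mL) sc or orally; urine from collection cages plus bladder contents over 2 h; activity by agar well assay with Bacillus subtilis ATCC 6633. Bioavailability from percent dose excreted in urine after oral vs parenteral dosing.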

Klebsiella aerogenes = test: Minimum inhibitory concentration against EB17 strain of Enterobacter aerogenes; type: functional
[14] = test system: Staphylococcus epidermidis; test: Minimum inhibitory concentration against 222 strain of Staphylococcus epidermidis; type: functional
Klebsiella pneumoniae = test: Minimum inhibitory concentration against X68 strain of Klebsiella pneumoniae; type: functional
[15] = Dose in urine (24-h urine excretion) in female mongrel dogs after oral administration of single 15 mg/kg dose; type: ADME, organism-based, Canis lupus familiaris; design: dose 15 mg/kg, route oral; details: dog
In short: (§1)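 Female mongrel dogs (n=6), bladder catheter; urine collected at intervals after single 15 mg/kg iv or oral solution dose, frozen; antibiotic activity by disk-plate agar diffusion against E. coli MB 3804 with standards in pH 6.0 buffer; percent of dose recovered in urine.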

[16] = Oral bioavailability in dog (female mongrel); type: ADME, organism-based, Canis lupus familiaris; details: in vivo
In short: (§2)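 Six female mongrel dogs (14-23 kg) fasted overnight, bladder catheterized; single 15 mg/kg solution doses by stomach tube (in water, total 500 mL) or cephalic vein (saline or pH 6.0 NaCl/phosphate/acetate buffer). Plasma sampled at intervals; activity by disk-plate agar diffusion against E. coli MB 3804, standards in dog serum or buffer. AUC μg min/mL, mean ± SEM; BA from iv vs po AUC and urinary recovery.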

[17] = Area under plasma concentration vs time curve observed in Rhesus monkeys after, iv administration of single 30 mg/kg dose; type: ADME, organism-based, Macaca mulatta; design: dose 30 mg/kg, route intravenous; details: rhesus monkey
In short: (§3)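 Rhesus monkeys, adult males, six animals per compound, each given drug orally and iv; fasted overnight. Single 30 mg/kg solution doses, by nasogastric tube (in water) or saphenous vein (in isotonic lactated Ringer). Plasma sampled at intervals, frozen at -70 °C, antibacterial activity by microbiological assay. AUC in μg min/mL; oral bioavailability from oral vs iv AUC.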

[18] = Dose in urine (24-h urine excretion) in female mongrel dogs after iv administration of single 15 mg/kg dose; type: ADME, organism-based, Canis lupus familiaris; design: dose 15 mg/kg, route intravenous; details: dog
In short: as §1

Canis familiaris [19] = test: Area under plasma concentration vs time curve observed in female mongrel dogs after, iv administration of single 15 mg/kg dose; type: ADME, organism-based, Canis lupus familiaris; design: dose 15 mg/kg, route intravenous; details: dog, in vivo
In short: as §2

Canis familiaris [20] = test: Area under plasma concentration vs time curve observed in female mongrel dogs after, oral administration of single 15 mg/kg dose; type: ADME, organism-based, Canis lupus familiaris; design: dose 15 mg/kg, route oral; details: dog, in vivo
In short: as §2

[21] = Oral bioavailability in Rhesus monkey; type: ADME, organism-based, Macaca mulatta; details: in vivo
In short: as §3

[22] = Area under plasma concentration vs time curve observed in Rhesus monkeys after oral administration of single 30 mg/kg dose; type: ADME, organism-based, Macaca mulatta; design: dose 30 mg/kg, route oral; details: rhesus monkey
In short: as §3

Structure (SMILES): O=C(Cc1ccccc1)N[C@@H]1C(=O)N2C(C(=O)O)=CCS[C@H]12
MIC (Staphylococcus aureus [1]): 1 µg/mL (≈ 3.14 µM)
MIC [2]: 4 µg/mL (≈ 12.6 µM)
MIC (Streptococcus pyogenes [3]): 0.25 µg/mL (≈ 0.785 µM)
MIC (Staphylococcus aureus [4]): 16 µg/mL (≈ 50.3 µM)
MIC (Escherichia coli): 8 µg/mL (≈ 25.1 µM)
MIC (Streptococcus pneumoniae [5]): 1 µg/mL (≈ 3.14 µM)
MIC (Streptococcus pneumoniae [6]): 1 µg/mL (≈ 3.14 µM)
MIC (Staphylococcus aureus [7]): 1 µg/mL (≈ 3.14 µM)
MIC [8]: 4 µg/mL (≈ 12.6 µM)
MIC (Staphylococcus aureus [9]): 32 µg/mL (≈ 101 µM)
MIC (Salmonella): 8 µg/mL (≈ 25.1 µM)
MIC [10]: 1 µg/mL (≈ 3.14 µM)
MIC [11]: 64 µg/mL (≈ 201 µM)
MIC (Streptococcus pyogenes [12]): 0.25 µg/mL (≈ 0.785 µM)
bioavailability [13]: 12%
MIC (Klebsiella aerogenes): 64 µg/mL (≈ 201 µM)
MIC [14]: 1 µg/mL (≈ 3.14 µM)
MIC (Klebsiella pneumoniae): 4 µg/mL (≈ 12.6 µM)

MIC (Streptococcus pneumoniae [6]): 0.5 µg/mL (≈ 1.27 µM)
MIC (Salmonella): 8 µg/mL (≈ 20.3 µM)
MIC [11]: 64 µg/mL (≈ 162 µM)
bioavailability [13]: 56%
MIC (Klebsiella aerogenes): > 128 µg/mL
Structure (SMILES): O=C(Cc1csc(Cl)n1)N[C@@H]1C(=O)N2C(C(=O)O)=C(Cl)CS[C@H]12

Structure (SMILES): O=C(COc1ccc(O)cc1)N[C@@H]1C(=O)N2C(C(=O)O)=C(Cl)CS[C@H]12
MIC [2]: 2 µg/mL (≈ 5.2 µM)
MIC (Streptococcus pyogenes [3]): 0.06 µg/mL (≈ 0.156 µM)
MIC (Staphylococcus aureus [4]): 128 µg/mL (≈ 333 µM)
MIC (Escherichia coli): 64 µg/mL (≈ 166 µM)
MIC (Streptococcus pneumoniae [6]): 0.125 µg/mL (≈ 0.325 µM)
MIC (Staphylococcus aureus [7]): 0.5 µg/mL (≈ 1.3 µM)
MIC [8]: 16 µg/mL (≈ 41.6 µM)
MIC (Staphylococcus aureus [9]): 128 µg/mL (≈ 333 µM)
MIC (Salmonella): 64 µg/mL (≈ 166 µM)
MIC [10]: 1 µg/mL (≈ 2.6 µM)
MIC [11]: 64 µg/mL (≈ 166 µM)
bioavailability [13]: 21%
MIC (Klebsiella aerogenes): > 128 µg/mL
MIC [14]: 1 µg/mL (≈ 2.6 µM)
MIC (Klebsiella pneumoniae): > 128 µg/mL

Structure (SMILES): O=C(COc1ccccc1)N[C@@H]1C(=O)N2C(C(=O)O)=CCS[C@H]12
MIC (Staphylococcus aureus [1]): 0.5 µg/mL (≈ 1.5 µM)
MIC [2]: 32 µg/mL (≈ 95.7 µM)
MIC (Streptococcus pyogenes [3]): 0.5 µg/mL (≈ 1.5 µM)
MIC (Staphylococcus aureus [4]): 16 µg/mL (≈ 47.9 µM)
MIC (Escherichia coli): 32 µg/mL (≈ 95.7 µM)
MIC (Streptococcus pneumoniae [5]): 0.25 µg/mL (≈ 0.748 µM)
MIC (Streptococcus pneumoniae [6]): 1 µg/mL (≈ 2.99 µM)
MIC (Staphylococcus aureus [7]): 0.5 µg/mL (≈ 1.5 µM)
MIC [8]: 2 µg/mL (≈ 5.98 µM)
MIC (Staphylococcus aureus [9]): 16 µg/mL (≈ 47.9 µM)
MIC (Salmonella): > 128 µg/mL
MIC [10]: 8 µg/mL (≈ 23.9 µM)
MIC [11]: > 128 µg/mL
MIC (Streptococcus pyogenes [12]): 0.25 µg/mL (≈ 0.748 µM)
bioavailability [13]: 22%
MIC (Klebsiella aerogenes): > 128 µg/mL
MIC [14]: 0.5 µg/mL (≈ 1.5 µM)
MIC (Klebsiella pneumoniae): > 128 µg/mL

Structure (SMILES): COC1=C(C(=O)O)N2C(=O)[C@@H](NC(=O)COc3ccccc3)[C@H]2SC1
MIC [2]: 4 µg/mL (≈ 11 µM)
MIC (Streptococcus pyogenes [3]): 1 µg/mL (≈ 2.74 µM)
MIC (Staphylococcus aureus [4]): 32 µg/mL (≈ 87.8 µM)
MIC (Escherichia coli): > 128 µg/mL
MIC (Streptococcus pneumoniae [6]): 1 µg/mL (≈ 2.74 µM)
MIC (Staphylococcus aureus [7]): 2 µg/mL (≈ 5.49 µM)
MIC [8]: 8 µg/mL (≈ 22 µM)
MIC (Staphylococcus aureus [9]): 16 µg/mL (≈ 43.9 µM)
MIC (Salmonella): > 128 µg/mL
MIC [10]: 4 µg/mL (≈ 11 µM)
MIC [11]: > 128 µg/mL
bioavailability [13]: 14%
MIC (Klebsiella aerogenes): > 128 µg/mL
MIC [14]: 2 µg/mL (≈ 5.49 µM)
MIC (Klebsiella pneumoniae): > 128 µg/mL

Structure (SMILES): O=C(Cc1ccsc1)N[C@@H]1C(=O)N2C(C(=O)O)=C(Cl)CS[C@H]12
MIC [2]: 1 µg/mL (≈ 2.79 µM)
MIC (Streptococcus pyogenes [3]): 0.125 µg/mL (≈ 0.348 µM)
MIC (Staphylococcus aureus [4]): 8 µg/mL (≈ 22.3 µM)
MIC (Escherichia coli): 8 µg/mL (≈ 22.3 µM)
MIC (Streptococcus pneumoniae [6]): 0.125 µg/mL (≈ 0.348 µM)
MIC (Staphylococcus aureus [7]): 0.5 µg/mL (≈ 1.39 µM)
MIC [8]: 4 µg/mL (≈ 11.1 µM)
MIC (Staphylococcus aureus [9]): 16 µg/mL (≈ 44.6 µM)
MIC (Salmonella): 1 µg/mL (≈ 2.79 µM)
MIC [10]: 1 µg/mL (≈ 2.79 µM)
MIC [11]: 32 µg/mL (≈ 89.2 µM)
bioavailability [13]: 47%
MIC (Klebsiella aerogenes): > 128 µg/mL
MIC [14]: 1 µg/mL (≈ 2.79 µM)
MIC (Klebsiella pneumoniae): 2 µg/mL (≈ 5.57 µM)

Structure (SMILES): O=C(Cc1ccccc1)N[C@@H]1C(=O)N2C(C(=O)O)=C(Cl)CS[C@H]12
MIC (Staphylococcus aureus [1]): 0.5 µg/mL (≈ 1.42 µM)
dose excreted [15]: 15%
MIC [2]: 1 µg/mL (≈ 2.83 µM)
MIC (Streptococcus pyogenes [3]): 0.125 µg/mL (≈ 0.354 µM)
MIC (Staphylococcus aureus [4]): 16 µg/mL (≈ 45.4 µM)
bioavailability [16]: 17%
MIC (Escherichia coli): 8 µg/mL (≈ 22.7 µM)
MIC (Streptococcus pneumoniae [5]): 0.25 µg/mL (≈ 0.709 µM)
AUC [17]: 58300 ng·h/mL
MIC (Streptococcus pneumoniae [6]): 0.125 µg/mL (≈ 0.354 µM)
dose excreted [18]: 67%
MIC (Staphylococcus aureus [7]): 0.5 µg/mL (≈ 1.42 µM)
MIC [8]: 2 µg/mL (≈ 5.67 µM)
MIC (Staphylococcus aureus [9]): 32 µg/mL (≈ 90.7 µM)
AUC (Canis familiaris [19]): 97300 ng·h/mL
MIC (Salmonella): 4 µg/mL (≈ 11.3 µM)
MIC [10]: 1 µg/mL (≈ 2.83 µM)
MIC [11]: 64 µg/mL (≈ 181 µM)
MIC (Streptococcus pyogenes [12]): 0.125 µg/mL (≈ 0.354 µM)
bioavailability [13]: 37%
AUC (Canis familiaris [20]): 16200 ng·h/mL
bioavailability [21]: 15.1%
AUC [22]: 8830 ng·h/mL
MIC (Klebsiella aerogenes): > 128 µg/mL
MIC [14]: 1 µg/mL (≈ 2.83 µM)
MIC (Klebsiella pneumoniae): 4 µg/mL (≈ 11.3 µM)

Structure (SMILES): C=CC1=C(C(=O)O)N2C(=O)[C@@H](NC(=O)Cc3csc(N)n3)[C@H]2SC1
MIC [2]: 4 µg/mL (≈ 10.9 µM)
MIC (Streptococcus pyogenes [3]): 0.125 µg/mL (≈ 0.341 µM)
MIC (Staphylococcus aureus [4]): 8 µg/mL (≈ 21.8 µM)
MIC (Escherichia coli): 4 µg/mL (≈ 10.9 µM)
MIC (Streptococcus pneumoniae [6]): 0.5 µg/mL (≈ 1.36 µM)
MIC (Staphylococcus aureus [7]): 1 µg/mL (≈ 2.73 µM)
MIC [8]: 8 µg/mL (≈ 21.8 µM)
MIC (Staphylococcus aureus [9]): 16 µg/mL (≈ 43.7 µM)
MIC (Salmonella): 2 µg/mL (≈ 5.46 µM)
MIC [10]: 2 µg/mL (≈ 5.46 µM)
bioavailability [13]: 25%
MIC (Klebsiella aerogenes): 128 µg/mL (≈ 349 µM)
MIC [14]: 1 µg/mL (≈ 2.73 µM)
MIC (Klebsiella pneumoniae): 2 µg/mL (≈ 5.46 µM)
